# Data from ChEMBL document CHEMBL1156920, “Structural analogues of schweinfurthin F: probing the steric, electronic, and hydrophobic properties of the D-ring substructure” (Bioorg Med Chem, 2010).
# Columns and labels:
# MOLT-4 = test: Growth inhibition of human MOLT4 cells; type: functional
# NCI-H226 = test: Growth inhibition of human NCI-H226 cells; type: functional
# NCI/ADR-RES = test: Growth inhibition of human NCI/ADR-RES cells; type: functional
# CAKI-1 = test: Growth inhibition of human Caki1 cells; type: functional
# EKVX = test: Growth inhibition of human EKVX cells; type: functional
# SF-295 = test: Cytotoxicity against human SF295 cells after 44 hrs by MTT assay; type: functional, cell-based; conditions: SF-295, 44 h
# Method in brief: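 SF-295 cells cultured in RPMI 1640 and A549 cells in F-12, each with 10% FBS, penicillin–streptomycin, amphotericin B and L-glutamine, at 37 °C in 5% CO2. Cells were grown to 60% confluency, then treated for 44 h. Medium was replaced with medium containing 0.06 mg/mL MTT (phenol red-free RPMI for SF-295) for 4 h. Acid/Triton/isopropanol stop solution was added, plates incubated overnight at 37 °C, OD read at 540 and 650 nm, and EC50 calculated.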
# LOX IMVI = test: Growth inhibition of human LOXIMVI cells; type: functional
# 786-0 = test: Growth inhibition of human 786-0 cells; type: functional
# [1] = Cytotoxicity against human NCI60 cells; type: functional
# BT-549 = test: Growth inhibition of human BT549 cells; type: functional
# U-251 = test: Growth inhibition of human U251 cells; type: functional
# NCI-H322M = test: Growth inhibition of human NCI-H322M cells; type: functional
# SF-268 = test: Growth inhibition of human SF268 cells; type: functional
# MDA-MB-435 = test: Growth inhibition of human MDA-MB-435 cells; type: functional
# HCC 2998 = test: Growth inhibition of human HCC2998 cells; type: functional
# [2] = Growth inhibition of human […] cells; type: functional
# KM12 = test: Growth inhibition of human KM12 cells; type: functional
# SN12C = test: Growth inhibition of human SN12C cells; type: functional
# ACHN = test: Growth inhibition of human ACHN cells; type: functional
# IGROV-1 = test: Growth inhibition of human IGROV1 cells; type: functional
# UACC-257 = test: Growth inhibition of human UACC257 cells; type: functional
# A498 = test: Growth inhibition of human A498 cells; type: functional
# [3] = read-out: pLC50 (the source's name) (converted)
structure (smiles),measurement,setting,value
COc1cc(CCc2cc(O)c(C/C=C(\C)CC/C=C(\C)CO)c(O)c2)cc2c1O[C@]1(C)CC[C@@H](O)C(C)(C)[C@H]1C2,GI50,MOLT-4,1.7 µM
same,LC50,MOLT-4,97.7 µM
same,TGI,MOLT-4; read-out: pTGI (converted),7.59 µM
same,GI50,NCI-H226,13.2 µM
same,LC50,NCI-H226,> 100 µM
same,TGI,NCI-H226; read-out: pTGI (converted),66.1 µM
same,GI50,NCI/ADR-RES,17.4 µM
same,CC50,NCI/ADR-RES; [3],> 100 µM
same,TGI,NCI/ADR-RES; read-out: pTGI (converted),61.7 µM
same,GI50,CAKI-1,4.37 µM
same,LC50,CAKI-1,> 100 µM
same,TGI,CAKI-1; read-out: pTGI (converted),21.9 µM
same,GI50,EKVX,5.75 µM
same,LC50,EKVX,> 100 µM
same,TGI,EKVX; read-out: pTGI (converted),33.1 µM
same,EC50,SF-295,> 10 µM
same,GI50,LOX IMVI,4.47 µM
same,LC50,LOX IMVI,46.8 µM
same,TGI,LOX IMVI; read-out: pTGI (converted),16.6 µM
same,GI50,786-0,2.4 µM
same,LC50,786-0,> 100 µM
same,TGI,786-0; read-out: pTGI (converted),> 100 µM
same,GI50,[1],4.9 µM
same,GI50,BT-549,3.16 µM
same,CC50,BT-549; [3],75.9 µM
same,TGI,BT-549; read-out: pTGI (converted),21.9 µM
same,GI50,U-251,3.02 µM
same,LC50,U-251,58.9 µM
same,TGI,U-251; read-out: pTGI (converted),18.6 µM
same,GI50,NCI-H322M,5.5 µM
same,CC50,NCI-H322M; [3],> 100 µM
same,TGI,NCI-H322M; read-out: pTGI (converted),42.7 µM
same,GI50,SF-268,6.03 µM
same,LC50,SF-268,87.1 µM
same,TGI,SF-268; read-out: pTGI (converted),25.7 µM
same,GI50,MDA-MB-435,6.31 µM
same,LC50,MDA-MB-435,> 100 µM
same,TGI,MDA-MB-435; read-out: pTGI (converted),32.4 µM
same,GI50,HCC 2998,6.17 µM
same,TGI,HCC 2998; read-out: pTGI (converted),25.1 µM
same,GI50,[2],1.45 µM
same,LC50,[2],> 100 µM
same,TGI,[2]; read-out: pTGI (converted),7.24 µM
same,GI50,KM12,4.17 µM
same,LC50,KM12,91.2 µM
same,TGI,KM12; read-out: pTGI (converted),18.6 µM
same,GI50,SN12C,7.59 µM
same,LC50,SN12C,> 100 µM
same,TGI,SN12C; read-out: pTGI (converted),52.5 µM
same,GI50,ACHN,5.25 µM
same,CC50,ACHN; [3],> 100 µM
same,TGI,ACHN; read-out: pTGI (converted),35.5 µM
same,GI50,IGROV-1,4.9 µM
same,LC50,IGROV-1,> 100 µM
same,TGI,IGROV-1; read-out: pTGI (converted),26.3 µM
same,GI50,UACC-257,6.61 µM
same,LC50,UACC-257,> 100 µM
same,TGI,UACC-257; read-out: pTGI (converted),28.2 µM
same,GI50,A498,7.59 µM
